Results on eleven compounds are retold here after article PMC9178606 (ACS Omega, 2022).

One experiment concerns LoVo cells. Nature of the experiment: Cytotoxicity assay. As to conditions: Homo sapiens, 24 h; for viability at 200 µg/mL: read-out: % of Viable cells, LoVo cell line of CRC; for IC50: read-out: IC50 LoVo cell line of CRC. Format: cell-based. An outline of the steps: (§1)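 Cells exposed 24 h at 37 °C in 5% CO2 to test compound (final 25, 50, 75, 100, 200, 400 μg/mL) in DMEM with 10% FBS. Lactate dehydrogenase released into supernatant measured by end-point assay, OD 550 nm. Viability expressed as percent of medium-only control; 0.1% Triton X-100 was the positive control. Single-point viability at 200 μg/mL, mean ± SD (n = 2). IC50 from viability-versus-concentration plot.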

The target of the next experiment is T1, α-amylase (Homo sapiens, UniProt P04746).
T1 sequence (P04746 16-511): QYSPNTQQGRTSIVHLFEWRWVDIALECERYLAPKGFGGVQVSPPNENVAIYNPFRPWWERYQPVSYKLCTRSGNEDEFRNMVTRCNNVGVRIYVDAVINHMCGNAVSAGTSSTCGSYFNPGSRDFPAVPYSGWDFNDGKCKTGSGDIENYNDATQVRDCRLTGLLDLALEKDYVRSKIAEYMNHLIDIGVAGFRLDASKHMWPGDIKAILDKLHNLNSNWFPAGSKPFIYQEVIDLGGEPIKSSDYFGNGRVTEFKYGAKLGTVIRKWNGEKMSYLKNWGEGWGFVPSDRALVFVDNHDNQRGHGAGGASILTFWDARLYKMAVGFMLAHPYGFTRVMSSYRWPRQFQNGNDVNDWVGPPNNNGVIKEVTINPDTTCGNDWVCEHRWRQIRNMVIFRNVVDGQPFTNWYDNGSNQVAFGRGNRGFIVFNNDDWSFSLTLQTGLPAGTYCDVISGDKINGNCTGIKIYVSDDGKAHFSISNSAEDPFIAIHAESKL
In words: In vitro α-amylase inhibitory activity. Format: biochemical. Put shortly: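 Labtest amylase substrate (diluted 1:1 in water) added; first read at 620 nm after 8 min. Final read after another 5 min at 37 °C. Inhibition calculated from the change between initial and final absorbance relative to control; IC50 from standard curve.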

Another experiment addresses collagenase. In words: Anti-proteases assay. The conditions noted are these: mean of two determinations ± SD. The format is biochemical. An outline of the steps: (§2)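 Enzyme preincubated with test compound (5−75 μg/mL) for 15 min at 37 °C, then 1% casein substrate added for 30 min at 37 °C. Reaction stopped with 5% trichloroacetic acid and centrifuged (12,000 rpm, 15 min). Filtrate absorbance read at 280 nm. Percent inhibition taken against control; IC50 from standard curve. Protease inhibitor cocktail was the positive control.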

The next experiment concerns the target T2, hsPLA2-G-X (Homo sapiens, UniProt O15496).
T2 sequence (O15496 43-165): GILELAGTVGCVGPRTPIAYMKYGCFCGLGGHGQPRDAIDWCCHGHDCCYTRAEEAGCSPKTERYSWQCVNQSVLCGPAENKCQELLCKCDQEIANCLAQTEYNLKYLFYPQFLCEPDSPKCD
Nature of the experiment: Anti-phospholipases colorimetric assay, hsPLA2-G-X. The format is biochemical. Put shortly: (§3)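 Test compound solutions (5−50 μg/mL) mixed with hsPLA2 solution (20 μg/mL, stock) and held 20 min at room temperature. Substrate added: 3.5 mM lecithin, 10 mM CaCl2, 3 mM sodium taurodeoxycholate, 100 mM NaCl, 0.055 mM phenol red, pH 7.6. Hydrolysis followed at 558 nm for 5 min. Percent inhibition taken against a no-compound control; IC50 from standard calibration curves.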

For the next experiment, the system named is HCT-116 cells. In words: Cytotoxicity assay. The conditions noted are these: Homo sapiens, HCT-116, 24 h, read-out: IC50 HCT-116 cell line of CRC. The format is cell-based. An outline of the steps:
as §1

A further experiment deals with T3, hsPLA2-G-V (Homo sapiens, UniProt P39877).
T3 sequence (P39877 21-138): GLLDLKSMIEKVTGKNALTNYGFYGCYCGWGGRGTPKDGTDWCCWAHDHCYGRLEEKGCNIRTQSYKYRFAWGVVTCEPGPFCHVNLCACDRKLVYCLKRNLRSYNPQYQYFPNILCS
Nature of the experiment: Anti-phospholipases colorimetric assay, hsPLA2-G-V. The format is biochemical. Put shortly: as §3

In a further experiment the target is T4, hsPLA2-G-IIA (Homo sapiens, UniProt P14555).
T4 sequence (P14555 21-144): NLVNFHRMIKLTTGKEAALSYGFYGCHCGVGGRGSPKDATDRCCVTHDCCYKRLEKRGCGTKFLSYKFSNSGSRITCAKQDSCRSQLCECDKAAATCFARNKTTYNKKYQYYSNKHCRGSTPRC
In words: Anti-phospholipases colorimetric assay, hsPLA2-G-IIA. The format is biochemical.

Another experiment addresses cathepsin-B (Homo sapiens, UniProt P07858). Nature of the experiment: Anti-proteases assay. Format: biochemical. Put shortly:
as §2

The target in a further experiment is xanthine oxidoreductase (Bos taurus, UniProt P80457). Nature of the experiment: In vitro xanthine oxidoreductase inhibitory activity. The format is biochemical.
xanthine oxidoreductase, sequence (P80457 2-1332 limits assumed): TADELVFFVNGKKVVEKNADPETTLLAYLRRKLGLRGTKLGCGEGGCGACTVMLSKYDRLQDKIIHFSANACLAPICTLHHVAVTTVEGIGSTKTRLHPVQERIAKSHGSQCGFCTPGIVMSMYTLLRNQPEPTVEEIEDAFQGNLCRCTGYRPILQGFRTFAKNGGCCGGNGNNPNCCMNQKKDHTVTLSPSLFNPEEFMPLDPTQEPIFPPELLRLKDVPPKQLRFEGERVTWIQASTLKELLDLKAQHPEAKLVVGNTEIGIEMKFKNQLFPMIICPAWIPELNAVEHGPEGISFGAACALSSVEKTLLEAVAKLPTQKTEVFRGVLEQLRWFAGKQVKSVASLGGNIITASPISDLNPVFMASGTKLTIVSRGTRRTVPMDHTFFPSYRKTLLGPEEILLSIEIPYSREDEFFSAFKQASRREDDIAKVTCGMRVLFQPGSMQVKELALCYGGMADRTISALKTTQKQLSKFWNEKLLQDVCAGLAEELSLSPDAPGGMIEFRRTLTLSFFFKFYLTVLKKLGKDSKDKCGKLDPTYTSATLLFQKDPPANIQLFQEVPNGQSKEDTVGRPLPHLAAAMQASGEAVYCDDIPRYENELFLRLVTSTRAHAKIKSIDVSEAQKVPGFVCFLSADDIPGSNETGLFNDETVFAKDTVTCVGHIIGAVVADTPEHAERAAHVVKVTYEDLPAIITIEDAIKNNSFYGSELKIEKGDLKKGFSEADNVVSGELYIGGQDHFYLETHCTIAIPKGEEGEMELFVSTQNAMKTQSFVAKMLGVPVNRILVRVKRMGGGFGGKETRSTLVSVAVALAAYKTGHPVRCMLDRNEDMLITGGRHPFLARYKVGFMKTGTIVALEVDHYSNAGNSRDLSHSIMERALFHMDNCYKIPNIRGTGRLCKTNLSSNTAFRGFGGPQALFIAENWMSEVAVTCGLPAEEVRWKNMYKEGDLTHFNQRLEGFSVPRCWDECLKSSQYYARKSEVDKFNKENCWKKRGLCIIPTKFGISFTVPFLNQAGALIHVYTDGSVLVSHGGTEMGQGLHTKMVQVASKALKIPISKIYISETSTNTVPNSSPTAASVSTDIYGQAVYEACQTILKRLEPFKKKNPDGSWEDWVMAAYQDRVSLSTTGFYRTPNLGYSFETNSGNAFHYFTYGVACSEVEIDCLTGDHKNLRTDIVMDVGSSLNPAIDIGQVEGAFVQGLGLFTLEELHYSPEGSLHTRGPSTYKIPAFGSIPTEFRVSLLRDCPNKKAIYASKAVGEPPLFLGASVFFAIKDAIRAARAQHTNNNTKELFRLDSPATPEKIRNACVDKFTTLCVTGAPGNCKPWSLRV
The next experiment concerns the target α-glucosidase (Saccharomyces cerevisiae, UniProt P53341). Nature of the experiment: In vitro α-glucosidase inhibitory activity. The format is biochemical, Saccharomyces cereviseae.
A further experiment has as its target T5, trypsin (Bos taurus, UniProt P00760).
T5 sequence (P00760 24-246): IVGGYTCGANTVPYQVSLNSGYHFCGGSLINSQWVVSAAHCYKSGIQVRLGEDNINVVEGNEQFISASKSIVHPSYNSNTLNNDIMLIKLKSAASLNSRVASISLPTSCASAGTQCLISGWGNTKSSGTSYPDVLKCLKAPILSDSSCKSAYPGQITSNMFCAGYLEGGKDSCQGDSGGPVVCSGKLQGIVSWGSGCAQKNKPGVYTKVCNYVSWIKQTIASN
In words: Anti-proteases assay. The format is biochemical. An outline of the steps:
as §2

The next experiment addresses thrombin (Homo sapiens, UniProt P00734). Nature of the experiment: Anti-proteases assay. Format: biochemical.

Usually IC50 stands for the concentration that inhibits the measured activity by half.

α-glucosidase, sequence (P53341 whole entry): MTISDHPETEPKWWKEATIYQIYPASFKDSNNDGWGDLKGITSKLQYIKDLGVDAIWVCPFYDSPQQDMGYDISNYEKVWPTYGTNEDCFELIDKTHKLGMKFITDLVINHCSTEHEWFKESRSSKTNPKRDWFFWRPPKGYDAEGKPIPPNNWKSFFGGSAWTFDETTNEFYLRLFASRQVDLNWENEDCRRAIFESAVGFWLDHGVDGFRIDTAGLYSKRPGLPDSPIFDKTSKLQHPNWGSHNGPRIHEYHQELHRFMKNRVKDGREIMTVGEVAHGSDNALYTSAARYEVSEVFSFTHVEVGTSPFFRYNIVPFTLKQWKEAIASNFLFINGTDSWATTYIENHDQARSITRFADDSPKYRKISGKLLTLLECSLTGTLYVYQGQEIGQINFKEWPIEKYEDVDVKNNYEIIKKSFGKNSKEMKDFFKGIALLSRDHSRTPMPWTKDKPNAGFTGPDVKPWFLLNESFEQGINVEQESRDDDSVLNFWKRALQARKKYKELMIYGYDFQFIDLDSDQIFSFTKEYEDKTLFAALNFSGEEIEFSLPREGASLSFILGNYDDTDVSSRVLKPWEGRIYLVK

With `COc1cc(/C=N/n2c(C)nc3ccc(C)cc3c2=O)cc([N+](=O)[O-])c1O` [Compound 3d, (E)-3-[(4-Hydroxy-3-methoxy-5-nitrobenzylidene)amino]-2,6-dimethylquinazolin-4(3H)-one], the viability at 200 µg/mL with LoVo cells amounted to 90.5 ± 3.54%. The IC50 was found to be 375 ± 11.5 µM on α-amylase and 21.4 ± 2.31 µM on hsPLA2-G-X. Moreover, the “mean IC50 against Collagenase” value at collagenase is reported as 57.83 ± 2.69 µg/mL.
Turning to `Cc1nc2ccccc2c(=O)n1NC(=O)CSc1nc2ccccc2c(=O)n1-c1ccccc1` [Compound 10, N-(2-Methyl-4-oxo-4H-quinazolin-3-yl)-2-(4-oxo-3-phenyl-3,4-dihydroquinazolin-2-ylsulfanyl)acetamide], the IC50 was 230 ± 9.04 µM in the experiment on HCT-116 cells, 14.7 ± 0.42 µM against hsPLA2-G-V, 273 ± 9.04 µM in the experiment on LoVo cells and 13.8 ± 2.12 µM at hsPLA2-G-IIA. Further, the viability at 200 µg/mL in the experiment on LoVo cells was determined as 22 ± 1.41%.
Regarding `O=c1c2ccccc2[nH]c(=S)n1-c1ccccc1` [Compound 9, 2-Mercapto-3-phenyl-3H-quinazolin-4-one], the IC50 against hsPLA2-G-V stood at 151 ± 2.12 µM.
With `COc1ccc2cc(/C=N/n3c(C)nc4ccc(Br)cc4c3=O)ccc2c1` [Compound 3f, (E)-6-Bromo-3-[((6-methoxynaphthalen-2-yl)methylene)amino]-2-methylquinazolin-4(3H)-one], the viability at 200 µg/mL in the experiment on LoVo cells worked out at 58 ± 4.24%. Moreover, the IC50 at cathepsin-B was 132 µM; at xanthine oxidoreductase it was 7.34 ± 0.33 µM; against α-amylase, 310 ± 10 µM; against α-glucosidase it was 12.4 ± 0.83 µM.
At α-amylase, `Cc1nc2ccc(Br)cc2c(=O)n1/N=C/c1ccc(C(=O)O)cc1` [Compound 3b, (E)-4-[(6-Bromo-2-methyl-4-oxo-4H-quinazolin-3-ylimino)methyl]benzoic acid] returned an IC50 of 264 ± 11 µM.
On the same count and under the same terms, for `O=c1c(O)c(-c2ccc(O)c(O)c2)oc2cc(O)cc(O)c12` [Quercetin, quercetin, reference compound] the value was 407 ± 2.83 µM.
Take `COc1cc(/C=N/n2c(C)nc3ccc(Br)cc3c2=O)ccc1OCc1ccc(Cl)cc1` [Compound 5, (E)-6-Bromo-3-{[4-(4-chlorobenzyloxy)-3-methoxybenzylidene]amino}-2-methyl-3H-quinazolin-4-one]: the IC50 worked out at 358 ± 4.95 µM at α-amylase and 13.7 ± 1.41 µM on α-glucosidase.
In the case of `COc1cc(/C=N/n2c(C)nc3ccc(Br)cc3c2=O)ccc1O` [Compound 3g, (E)-6-Bromo-3-[(4-hydroxy-3-methoxybenzylidene)amino]-2-methyl-3H-quinazolin-4-one], the IC50 in the experiment on HCT-116 cells was determined as 285 ± 9.11 µM; against hsPLA2-G-V it was 22.3 ± 0.92 µM; with LoVo cells, 206 ± 7.29 µM; at hsPLA2-G-X, 14.5 ± 0.92 µM. In addition, the viability at 200 µg/mL in the experiment on LoVo cells was determined as 16.8 ± 0.35%.
On to `Cc1nc2ccc(Cl)cc2c(=O)n1NC(=O)CCl` [Compound 7b, 2-Chloro-N-(6-chloro-2-methyl-4-oxo-4H-quinazolin-3-yl)acetamide], for which the figures for the IC50 against cathepsin-B and against hsPLA2-G-IIA were 31.5 µM and 127 ± 2.12 µM, respectively.
For `COc1cc(NCC(=O)Nn2c(C)nc3ccc(Cl)cc3c2=O)cc(OC)c1OC` [Compound 12, N-(6-Chloro-2-methyl-4-oxo-4H-quinazolin-3-yl)-2-(3,4,5-trimethoxyphenylamino)acetamide], on α-amylase, the IC50 came to 401 ± 6.36 µM.
Take `Cc1nc2ccc(Cl)cc2c(=O)n1NC1=NC(=O)CS1` [Compound 8, 6-Chloro-2-methyl-3-(4-oxo-4,5-dihydrothiazol-2-ylamino)-3H-quinazolin-4-one]: the IC50 was 449 ± 11.5 µM in the experiment with HCT-116 cells, 319 ± 11.4 µM in the experiment with LoVo cells, 1.78 µM against trypsin and 0.729 µM against thrombin. Besides, the viability at 200 µg/mL in the experiment with LoVo cells came out at 13.5 ± 0.71%.
